The results in this text go back to publication PMC6682128 (ACS Omega, 2019).

The term CC50 denotes the concentration giving 50% cytotoxicity.

Data set [1] in a line: Cytotoxicity assay. Format: cell-based. Conditions: human. An outline of the steps:
(§1)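 Replicon cells (Huh5-2, Huh7.5-3a or Huh7.5-4a) were seeded at 10^4 per well and grown 24 h in complete DMEM. They were then exposed for three days to serial dilutions of test compound or DMSO solvent. Lysates were assayed for ATP by chemiluminescence, normalised to Bradford total protein. CC50 was obtained by nonlinear regression against log concentration.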

The nature of data set [2]: Cytotoxicity assay. In kind it is cell-based. Conditions: human, Huh7.5-3a (S52) replicon cells. Put shortly:
as §1

In data set [3] the test system is Huh7.5-4a (ED43) replicon cells. As to the kind of experiment: Cytotoxicity assay. Conditions: ATP levels. Format: cell-based, human. An outline of the steps:
as §1

For data set [4], the system named is HCV genotype 1b (+) strand RNA. As to the kind of experiment: HCV RNA quantification by RT-qPCR in Huh5-2 replicon cells. In kind it is cell-based, Hepatitis C virus. Conditions: 0.05 nM compound, Huh5-2 cells, normalized to YWHAZ. A general note: Real-time PCR tracks product formation cycle by cycle.
A further data set has as its system HCV NS5A (Con1). In kind it is cell-based, Hepatitis C virus. Conditions: Huh5-2 cells; for cell viability (nuclei staining with propidium iodide): 0.5 and 0.05 nM; for NS5A protein levels by indirect immunofluorescence: highest compound concentration used (0.5 nM).
Data set [5] has as its system HCV genotype 1b (strain Con1) replicon. Kind of data set: HCV genotype 1b replicon luciferase assay in Huh5-2 cells. In kind it is cell-based, Hepatitis C virus. Conditions: EC50 comparison. (A replicon is a self-replicating genome or part of one, used to study replication in cells.)

A value given as a limit tells only on which side of the number the result lay.

Consider `COC(=O)N[C@H](C(=O)N1CCC[C@H]1c1nc(-c2ccc(-c3ccc(-c4c[nH]c([C@@H]5CCCN5C(=O)[C@@H](NC(=O)OC)C(C)C)n4)cc3)cc2)c[nH]1)C(C)C` [daclatasvir, reference compound], for which the CC50 at 3 days in “Cytotoxicity assay [1]” and in the data set “Cytotoxicity assay [2]” was 17.7 µM each time. The “CC50, genotype 4a (ED43)” value in data set [3] was 17 700 nM.

With `CCOC(=O)N[C@@H](CC(C)C)C(=O)N1CCC[C@H]1C(=O)Nc1cccc(C#CC#Cc2cccc(NC(=O)[C@@H]3CCCN3C(=O)[C@H](CC(C)C)NC(=O)OCC)c2)c1` [2f, Diethyl((2S,2′S)-((2S,2′S)-(((buta-1,3-diyne-1,4-diylbis(3,1-phenylene))bis(azanediyl))bis(carbonyl))bis(pyrrolidine-2,1-diyl))bis(4-methyl-1-oxopentane-1,2-diyl))dicarbamate], the “HCV RNA replication reduced to (relative to control)” value in data set [4] is listed as about 90%. In addition, the CC50 at 3 days in the data set “Cytotoxicity assay [1]” and in “Cytotoxicity assay [2]” was over 200 µM each time. Further, the “cell viability (nuclei staining with propidium iodide)” value in the data set on HCV NS5A (Con1) is listed as “not affected”. In addition, the “NS5A protein levels by indirect immunofluorescence” value in the data set with HCV NS5A (Con1) is given as “almost undetectable levels”. For the same compound, the “CC50, genotype 4a (ED43)” value in data set [3] is recorded as >200 000 nM.

For the compound `COC(=O)N[C@H](C(=O)N1CCC[C@H]1C(=O)Nc1cccc(C#CC#Cc2cccc(NC(=O)[C@@H]3CCCN3C(=O)[C@@H](NC(=O)OC)C(C)C)c2)c1)C(C)C` [2a, Dimethyl((2S,2′S)-((2S,2′S)-(((buta-1,3-diyne-1,4-diylbis(3,1-phenylene))bis(azanediyl))bis(carbonyl))bis(pyrrolidine-2,1-diyl))bis(3-methyl-1-oxobutane-1,2-diyl))dicarbamate], the CC50 at 3 days in “Cytotoxicity assay [1]” and in the data set “Cytotoxicity assay [2]” was over 200 µM throughout. For the same compound, in data set [3], the “CC50, genotype 4a (ED43)” value was >200 000 nM.

As to `CC(C)[C@H](NC(=O)OCc1ccccc1)C(=O)N1CCC[C@H]1C(=O)Nc1ccc(C#CC#Cc2ccc(NC(=O)[C@@H]3CCCN3C(=O)[C@@H](NC(=O)OCc3ccccc3)C(C)C)cc2)cc1` [1e, Dibenzyl((2S,2′S)-((2S,2′S)-(((buta-1,3-diyne-1,4-diylbis(4,1-phenylene))bis(azanediyl))bis(carbonyl))bis(pyrrolidine-2,1-diyl))bis(3-methyl-1-oxobutane-1,2-diyl))dicarbamate], the CC50 at 3 days in “Cytotoxicity assay [1]” is over 20 µM. For the same compound, the “fold less active than compound 1b” value in data set [5] turned out to be 28 fold.

`CC(C)[C@H](NC(=O)OCc1ccccc1)C(=O)N1CCC[C@H]1C(=O)Nc1cccc(C#CC#Cc2cccc(NC(=O)[C@@H]3CCCN3C(=O)[C@@H](NC(=O)OCc3ccccc3)C(C)C)c2)c1` [2e, Dibenzyl((2S,2′S)-((2S,2′S)-(((buta-1,3-diyne-1,4-diylbis(3,1-phenylene))bis(azanediyl))bis(carbonyl))bis(pyrrolidine-2,1-diyl))bis(3-methyl-1-oxobutane-1,2-diyl))dicarbamate] gave a CC50 at 3 days in the data set “Cytotoxicity assay [1]” of over 10 µM. Besides, in data set [5], the “fold less active than 2b” value worked out at 22 fold.

For the compound `CCOC(=O)N[C@H](C(=O)N1CCC[C@H]1C(=O)Nc1ccc(C#CC#Cc2ccc(NC(=O)[C@@H]3CCCN3C(=O)[C@@H](NC(=O)OCC)C(C)C)cc2)cc1)C(C)C` [1b, Diethyl((2S,2′S)-((2S,2′S)-(((buta-1,3-diyne-1,4-diylbis(4,1-phenylene))bis(azanediyl))bis(carbonyl))bis(pyrrolidine-2,1-diyl))bis(3-methyl-1-oxobutane-1,2-diyl))dicarbamate], the midpoint of cytotoxicity in “Cytotoxicity assay [1]”, the CC50 at 3 days, lay at 2.58 µM. Moreover, in data set [5], the “fold more active than compound 1n” value was determined as 3 fold.

For `CCOC(=O)N[C@@H](C(=O)N1CCC[C@H]1C(=O)Nc1cccc(C#CC#Cc2cccc(NC(=O)[C@@H]3CCCN3C(=O)[C@H](NC(=O)OCC)C(C)C)c2)c1)C(C)C` [2n, Diethyl((2R,2′R)-((2S,2′S)-(((buta-1,3-diyne-1,4-diylbis(3,1-phenylene))bis(azanediyl))bis(carbonyl))bis(pyrrolidine-2,1-diyl))bis(3-methyl-1-oxobutane-1,2-diyl))dicarbamate], the CC50 at 3 days in “Cytotoxicity assay [1]” is over 20 µM. For the same compound, in data set [5], the “fold more active than 2b” value was “about 6 fold”.

For `COC(=O)N[C@H](CC(C)C)C(=O)N1CCC[C@H]1C(=O)Nc1cccc(C#CC#Cc2cccc(NC(=O)[C@@H]3CCCN3C(=O)[C@@H](CC(C)C)NC(=O)OC)c2)c1` [2p, Dimethyl((2R,2′R)-((2S,2′S)-(((buta-1,3-diyne-1,4-diylbis(3,1-phenylene))bis(azanediyl))bis(carbonyl))bis(pyrrolidine-2,1-diyl))bis(4-methyl-1-oxopentane-1,2-diyl))dicarbamate], the CC50 at 3 days in “Cytotoxicity assay [1]” and in “Cytotoxicity assay [2]” was over 200 µM each time. Further, in data set [3], the “CC50, genotype 4a (ED43)” value is on record as >200 000 nM. The “fold more active than 2o” value in data set [5] is reported as “about 3 × 10^5 fold”.

For the compound `CCOC(=O)N[C@@H](C(=O)N1CCC[C@@H]1C(=O)Nc1cccc(C#CC#Cc2cccc(NC(=O)[C@H]3CCCN3C(=O)[C@H](NC(=O)OCC)C(C)C)c2)c1)C(C)C` [2k, Diethyl((2R,2′R)-((2R,2′R)-(((buta-1,3-diyne-1,4-diylbis(3,1-phenylene))bis(azanediyl))bis(carbonyl))bis(pyrrolidine-2,1-diyl))bis(3-methyl-1-oxobutane-1,2-diyl))dicarbamate], the CC50 at 3 days in the data set “Cytotoxicity assay [1]” is over 10 µM.

Regarding `CCOC(=O)N[C@H](CC(C)C)C(=O)N1CCC[C@H]1C(=O)Nc1cccc(C#CC#Cc2cccc(NC(=O)[C@@H]3CCCN3C(=O)[C@@H](CC(C)C)NC(=O)OCC)c2)c1` [2q, Diethyl((2R,2′R)-((2S,2′S)-(((buta-1,3-diyne-1,4-diylbis(3,1-phenylene))bis(azanediyl))bis(carbonyl))bis(pyrrolidine-2,1-diyl))bis(4-methyl-1-oxopentane-1,2-diyl))dicarbamate], in data set [4], the “HCV RNA replication reduced to (relative to control)” value was determined as 56%. The 50% cytotoxic concentration (CC50) at 3 days in the data set “Cytotoxicity assay [1]” was over 200 µM. For the same compound, the 50% cytotoxic concentration (CC50) at 3 days in the data set “Cytotoxicity assay [2]” was over 200 µM. Further, in the data set on HCV NS5A (Con1), the “cell viability (nuclei staining with propidium iodide)” value was “not affected” and the “NS5A protein levels by indirect immunofluorescence” value is given as “almost undetectable levels”. The “CC50, genotype 4a (ED43)” value in data set [3] is >200 000 nM.

Compound `CC(C)C[C@H](NC(=O)OCc1ccccc1)C(=O)N1CCC[C@H]1C(=O)Nc1ccc(C#CC#Cc2ccc(NC(=O)[C@@H]3CCCN3C(=O)[C@H](CC(C)C)NC(=O)OCc3ccccc3)cc2)cc1` [1o, Dibenzyl((2S,2′S)-((2S,2′S)-(((buta-1,3-diyne-1,4-diylbis(4,1-phenylene))bis(azanediyl))bis(carbonyl))bis(pyrrolidine-2,1-diyl))bis(4-methyl-1-oxopentane-1,2-diyl))dicarbamate] had a CC50 at 3 days in the data set “Cytotoxicity assay [1]” of over 10 µM.

`CCOC(=O)N[C@@H](C(=O)N1CCC[C@@H]1C(=O)Nc1ccc(C#CC#Cc2ccc(NC(=O)[C@H]3CCCN3C(=O)[C@H](NC(=O)OCC)C(C)C)cc2)cc1)C(C)C` [1k, Diethyl((2R,2′R)-((2R,2′R)-(((buta-1,3-diyne-1,4-diylbis(4,1-phenylene))bis(azanediyl))bis(carbonyl))bis(pyrrolidine-2,1-diyl))bis(3-methyl-1-oxobutane-1,2-diyl))dicarbamate] yielded a 50% cytotoxic concentration (CC50) at 3 days in “Cytotoxicity assay [1]” of over 10 µM.

`CCCCOC(=O)N[C@@H](CC(C)C)C(=O)N1CCC[C@H]1C(=O)Nc1ccc(C#CC#Cc2ccc(NC(=O)[C@@H]3CCCN3C(=O)[C@H](CC(C)C)NC(=O)OCCCC)cc2)cc1` [1g, Dibutyl((2S,2′S)-((2S,2′S)-(((buta-1,3-diyne-1,4-diylbis(4,1-phenylene))bis(azanediyl))bis(carbonyl))bis(pyrrolidine-2,1-diyl))bis(4-methyl-1-oxopentane-1,2-diyl))dicarbamate] returned a CC50 at 3 days in “Cytotoxicity assay [1]” of over 10 µM.

`CCOC(=O)N[C@@H](CC(C)C)C(=O)N1CCC[C@@H]1C(=O)Nc1ccc(C#CC#Cc2ccc(NC(=O)[C@H]3CCCN3C(=O)[C@H](CC(C)C)NC(=O)OCC)cc2)cc1` [1l, Diethyl((2S,2′S)-((2R,2′R)-(((buta-1,3-diyne-1,4-diylbis(4,1-phenylene))bis(azanediyl))bis(carbonyl))bis(pyrrolidine-2,1-diyl))bis(4-methyl-1-oxopentane-1,2-diyl))dicarbamate] displayed a 50% cytotoxic concentration (CC50) at 3 days in the data set “Cytotoxicity assay [1]” of over 10 µM.
